# Source: PubChem
# Only a selection was taken, and hits are over-represented in it overall.
# S1P3 antag – S1P3 (human) receptor antagonism | 170,000 compounds, 0.27% hits | AID 485 | CHO S1P3 NFAT-BLA reporter, FRET fluorescence, antagonist mode | Q99500 | inhibition, % at 4.98 µM;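 active = inhibition above the plate cutoff, the mean inhibition of test wells on that plate plus 3 SD, cut at about 28% in these data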;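 note: cells challenged with S1P at its EC80 of 0.8 µM; blue over green emission ratio from cleaved BLA substrate after 4 h stimulation; 0% = S1P-stimulated wells and 100% = unstimulated DMSO-only wells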
# S1P4 ag – agonists of human S1P4 receptor | S1P4-expressing cell line, agonist reporter assay | activation, % at 4.98 µM | 220,000 compounds, 0.35% hits; in the data active = activation above about 11%;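 note: 0% = DMSO vehicle and 100% = reference agonist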
# Target sequence (O95977 whole entry, looked up): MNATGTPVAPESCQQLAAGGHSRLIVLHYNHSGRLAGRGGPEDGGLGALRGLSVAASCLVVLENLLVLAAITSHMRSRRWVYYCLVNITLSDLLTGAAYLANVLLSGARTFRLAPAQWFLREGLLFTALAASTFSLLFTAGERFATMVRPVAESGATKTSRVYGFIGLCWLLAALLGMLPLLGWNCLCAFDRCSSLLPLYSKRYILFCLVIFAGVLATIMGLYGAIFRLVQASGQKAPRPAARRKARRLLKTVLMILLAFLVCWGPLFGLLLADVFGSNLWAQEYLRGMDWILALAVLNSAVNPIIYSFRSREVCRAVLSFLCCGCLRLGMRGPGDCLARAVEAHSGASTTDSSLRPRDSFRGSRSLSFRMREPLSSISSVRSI
# Lmaj promast – reduces viability of Leishmania major promastigotes | resazurin fluorescence viability | inhibition, % at 10 µM | 200,000 compounds, 9% hits; in the data active = inhibition above about 50%;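 note: promastigotes grown with compound for 44 hours at 28 °C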
# Mdm2 ligase inh – Mdm2 E3 ligase (human) inhibition | signal enhancement, % at 5 µM | cell-based MDM2 ubiquitination luciferase reporter, 2 h; 0 = plate control, 100 = twice control, blank-subtracted | 210,000 compounds, 0.11% hits;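 active = signal enhancement of 30% or more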;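 note: luminescence tracks abundance of the self-degrading MDM2-luciferase fusion protein; higher signal means inhibition of MDM2 E3 ligase activity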
#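 Assay system: stable mammalian line carrying autodegrading MDM2–luciferase fusion reporter; Input: 2000 cells in each well; Compound dosing: single-point 5 µM; Schedule: 2 h compound exposure at 37 °C; Signal: SteadyLite luciferase luminescence after 15 min room-temperature reagent incubation; Evaluation: % luminescence enhancement versus blank-corrected plate control mean; Benchmarks: plate controls and plate blanks.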
# S1P4 antagonist – blocks the human S1P4 receptor; S1P4-expressing cells, antagonist mode, reporter read-out; inhibition, % at 4.98 µM; 220,000 compounds, 0.26% hits; AID 1510; in the data active = inhibition above about 29%;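 note: 0% = wells stimulated with agonist and 100% = vehicle wells without agonist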
# Numbers without * were called inactive; . = not tested or not shown.
SMILES,S1P3 antag,S1P4 ag,Lmaj promast,Mdm2 ligase inh,S1P4 antagonist
O=C(N/N=C/c1c[nH]c2ccc(Br)cc12)c1ccncc1,5,0,9,-2,-7
CCCC1=[N+](CC)CCn2c(C)ccc21,-25,0,1,3,-2
COc1ccccc1OCC#CCNC1CCCCC1C (stereo not given),-13,0,78*,-5,1
N=c1c(S(=O)(=O)c2ccccc2)cc2c(=O)n3ccccc3nc2n1Cc1ccco1,13,1,45,-50,-4
O=C(Cc1c(Sc2ccccc2)c2ccccc2n1Cc1ccccc1)NCCO,-4,-1,58*,-11,-7
Cc1ccc(CN2CCN(CC(=O)N=Nc3c(O)[nH]c4ccccc34)CC2)cc1,-18,1,100*,-4,-13
COCCCN(C(=S)Nc1cc(C)cc(C)c1)C(C)c1ccncc1 (stereo not given),-6,1,82*,-6,-14
CN(C)c1ccc(P(=O)(Nc2cccc(C(F)(F)F)c2)N2CCOCC2)c(NC(=O)c2cccs2)c1 (stereo not given),-12,0,59*,4,-6
CN1CCN(c2ncnc3c2c(-c2ccccc2)cn3-c2ccc(F)cc2)CC1,-4,-1,58*,-18,4
CCN(Cc1ccccc1)C(=O)c1nn(-c2ccc(OC)cc2)c(=O)c2c1c1ccccc1n2C,23,0,50*,-17,-12
Cc1cccc(Nc2nnc(-c3ccc(C(=O)N4C[C@H]5C[C@H](C4)c4cccc(=O)n4C5)cc3)c3ccccc23)c1,.,-1,-1,-1,3
Cc1ccc(S(=O)(=O)N2CCC(NC(=O)c3ccccc3)CC2)cc1,-3,4,-3,4,-5
CCc1ccc(OC(C)c2nnc(SCC(=O)Nc3ncccc3C)n2C)cc1 (stereo not given),17,-2,11,-1,-1
CCC(C)(C)n1nnnc1C(c1ccncc1)N1CCC(Cc2ccccc2)CC1 (stereo not given),.,0,91*,-13,1
O=S(=O)(c1ccc2ccccc2c1)N1CCN(C2Cc3ccccc3C2)CC1,3,0,86*,-9,-9
Cc1ccc(-c2csc(NC(=O)c3ccc(S(=O)(=O)N4CCc5ccccc54)cc3)n2)cc1,7,0,100*,.,-6
Cc1nc(C)c(NC(=O)OC(C)C)cc1NC(=O)OC(C)C,1,0,-8,-7,0
Cc1cccc(NC(=O)CSc2nnc(-c3ccco3)c(-c3ccco3)n2)c1C,.,1,87*,-11,-4
O=C1N=C(N2CCN(c3ccccc3)CC2)S/C1=C\c1cn[nH]c1-c1ccccc1,-1,0,52*,-6,-8
CCOC(=O)c1c(NC(=O)CSc2nnc(-c3ccncc3)n2Cc2ccco2)sc(C)c1C,.,0,56*,-2,7
O=C(N/N=C/c1cccnc1)C1CC1(c1ccccc1)c1ccccc1 (stereo not given),-16,1,13,0,-6
Cc1nn(-c2ccc(F)cc2)c(C)c1NS(=O)(=O)c1ccc(Cl)cc1,-3,2,9,1,-6
Cn1cc(C(=O)CCl)c2ccccc21,-2,1,92*,-1,1
Cc1ccc(OCC(=O)N2CCc3ccccc32)cc1,-2,-1,25,-14,-8
COc1ccc(OCCC(=O)NCC23CC4CC(CC(C4)C2)C3)cc1,-10,-1,97*,-11,-8
SMILES,S1P3 antag,S1P4 ag,Lmaj promast,Mdm2 ligase inh,S1P4 antagonist
NNC(=O)c1sc2cc(C(F)(F)F)cnc2c1-c1cccnc1,-7,-2,4,-8,-6
O=C(Nc1ccc2nc3n(c(=O)c2c1)CCCC3)c1cc([N+](=O)[O-])ccc1F,-9,0,100*,10,-8
COCCOC(=O)C1=C(N)OC2=C(C(=O)CCC2)C1c1cccnc1 (stereo not given),.,0,-9,23,-1
COc1cccc(/C=N/n2c(N)c(S(=O)(=O)c3cccs3)c3nc4ccccc4nc32)c1,.,1,-2,-21,-5
Cc1ccc(Cn2c(C(=O)NCCCN3CCOCC3)cc3sccc32)cc1,-16,-1,87*,5,-1
COc1ccc(OC)c(-c2cc(C(=O)Nc3c(C)nn(Cc4ccc(Cl)cc4)c3C)no2)c1,6,2,52*,7,9
CN(C)S(=O)(=O)c1ccc(C(=O)Nc2nnc(SCc3ccccc3)s2)cc1,-4,1,-5,-7,-27
CCOC(=O)c1ccc(NS(=O)(=O)c2cccc3nsnc23)cc1,9,0,-8,6,-5
COc1ccc(NC(=O)c2ccc(NCCCN3CCOCC3)c([N+](=O)[O-])c2)cc1,1,5,55*,4,-7
Cc1cccc(-c2ncc(CN3CCN(CCC(C)C)C(CCO)C3)cn2)c1 (stereo not given),-9,2,74*,-8,-24
OC(CNCCc1ccc(C(F)(F)F)cc1)COc1ccc2ccccc2c1 (stereo not given),2,1,99*,-1,-21
